PMC10774712 (RSC Advances, 2024)
“Also recorded” adds a separate entry of the source.

What was measured:
HOP-92 = assay: NCI 60 SRB assay; format: cell-based; details: Homo sapiens, HOP-92, read-out: growth inhibition
NCI 60 cancer cell lines = assay: NCI 60 cell panel anti-proliferative assay; format: cell-based, human; details: 10 μM single dose
EGFR tyrosine kinase = EGFR tyrosine kinase (Homo sapiens, UniProt P00533); assay: In vitro EGFR tyrosine kinase activity; format: biochemical; details: read-out: EGFR ± SD IC50
MDA-MB-468 cells [1] = assay: Annexin-V-FITC/PI apoptosis assay; format: cell-based
Summary of the method: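 MDA-MB-468 cells seeded at 4 × 10⁶ per T75 flask and exposed to test compound for 24 and 48 h, with a DMSO control. Cells trypsinised; 0.5 × 10⁶ cells washed twice in PBS and stained with 5 μl annexin V-FITC plus 5 μl PI in 1× binding buffer, 15 min, room temperature, dark. Read by flow cytometry; early, late and total apoptotic fractions scored.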

MDA-MB-468 cells [2] = assay: Cell cycle analysis; format: cell-based; details: for cell cycle arrest (in words): MDA-MB-468
Summary of the method: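 Cells plated at 4 × 10⁶ per T75 flask and treated with test compound for 24 and 48 h. Harvested by trypsinisation, washed in PBS and fixed in ice-cold absolute alcohol. DNA stained with a commercial cell-cycle DNA reagent kit per the maker's instructions. Phase distribution determined by flow cytometry.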

DOX/MDA-MB-468 cells = assay: MTT cytotoxicity in drug-resistant DOX/MDA-MB-468 cell line; format: cell-based; details: read-out: IC50 DOX/MDA-MB-468, drug-resistant DOX/MDA-MB-468 cells
P-glycoprotein = assay: Quantitative real time PCR for P-glycoprotein; format: cell-based; details: MDA-MB-468/ADR cells, 72 h, in comparison to the control (1)
Summary of the method: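 P-gp gene expression measured by real-time RT-PCR in 1 × 10⁵ MDA-MB-468 cells. Cells exposed to test compound at 0.125, 0.250, 0.500 and 1.000 μM for 72 h. Expression reported as fold change relative to untreated control, set at 1.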

male Wistar rats = assay: Toxicological study / calculation of LD50; format: in vivo, rat
Summary of the method: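 Adult male Wistar rats, 200 ± 20 g, acclimatised 7 days at 22 ± 3 °C under a natural light cycle and fasted 18 h before dosing. Single dose of test compound in 0.5 mL DMSO. Five dose levels given to groups of five rats.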

## CSc1nc(-c2ccc(Cl)cc2)c2c(NC(=O)c3ccccc3)nnc-2[nH]1 [Compound 6, N-(4-(4-Chlorophenyl)-6-(methylthio)-7H-pyrazolo[3,4-d]pyrimidin-3-yl)benzamide]
HOP-92
  inhibition at 10 µM: > 100%
NCI 60 cancer cell lines; most of the cancer cell lines
  antiproliferative activity (in words): poor antiproliferative activity

## Ethyl 1-(3-benzamido-4-(4-chlorophenyl)-7H-pyrazolo[3,4-d]pyrimidin-6-yl)-5-(2,4-dichlorophenyl)-3-oxo-2,3-dihydro-1H-pyrazole-4-carboxylate [Compound 16]
EGFR tyrosine kinase
  IC50: 34 ± 2 nM
MDA-MB-468 cells [1]; MDA-MB-468
  apoptosis induction (in words): increased the percentage of apoptotic cells in a time-dependent manner
MDA-MB-468 cells [1]; MDA-MB-468, IC50 of compound, DMSO control 0.27%
  late cellular apoptosis: 54.61%
MDA-MB-468 cells [1]; MDA-MB-468, IC50 of compound, DMSO control 0.39%, lower right quadrant
  early/primary apoptosis: 18.08%
MDA-MB-468 cells [1]; MDA-MB-468, IC50 of compound, DMSO control 2.09%
  total apoptosis: 46.59%
MDA-MB-468 cells [1]; MDA-MB-468, IC50 of compound, control 0.25%, upper right quadrant
  late apoptosis: 31.47%
MDA-MB-468 cells [2]
  cell cycle arrest (in words): cell cycle arrest at the S phase; also recorded: G1 and S phases arrest pattern
MDA-MB-468 cells [2]; MDA-MB-468, compound at its IC50, control 22.98%
  cells in S phase (%DIP S): 28.16%
MDA-MB-468 cells [2]; MDA-MB-468, compound at its IC50, control 52.76%
  cells in G1 phase (%DIP G1): 57.41%
MDA-MB-468 cells [2]; listed as 16a
  cell cycle arrest (in words): induce cell cycle arrest with concurrent increase in G1 and S population
DOX/MDA-MB-468 cells
  IC50: 844 nM
P-glycoprotein
  MDA-MB-468 P-glycoprotein fold change: 0.449 fold
Male Wistar rats; 1000 mg kg^−1
  time to death: ≤ 7 days
Male Wistar rats; 1000 mg kg^−1, after intraperitoneal injection
  toxic signs: abdominal muscle contractions and ataxia signs
Male Wistar rats; doses 55, 90 and 100 mg kg^−1
  effect on the animals: does not produce any significant effect

## N-(4-(4-Chlorophenyl)-6-(4-cyano-5-(2,4-dichlorophenyl)-3-oxo-2,3-dihydro-1H-pyrazol-1-yl)-7H-pyrazolo[3,4-d]pyrimidin-3-yl)benzamide [Compound 15]
EGFR tyrosine kinase
  IC50: 135 ± 6 nM
DOX/MDA-MB-468 cells
  IC50: 267 nM
P-glycoprotein
  MDA-MB-468 P-glycoprotein fold change: 0.301 fold
NCI 60 cancer cell lines; some melanoma, ovarian, renal and breast cancer cell lines
  cell growth inhibition: above 100%
